Measured values: paper PMC4238798 (Biochemistry, 2014)

Legend:
[1] = target: T1, RePC (Rhizobium etli pyruvate carboxylase) (Rhizobium etli, UniProt Q2K340); assay: malate dehydrogenase-coupled pyruvate carboxylation assay, global fit; format: biochemical
T1 sequence (Q2K340 1-1154): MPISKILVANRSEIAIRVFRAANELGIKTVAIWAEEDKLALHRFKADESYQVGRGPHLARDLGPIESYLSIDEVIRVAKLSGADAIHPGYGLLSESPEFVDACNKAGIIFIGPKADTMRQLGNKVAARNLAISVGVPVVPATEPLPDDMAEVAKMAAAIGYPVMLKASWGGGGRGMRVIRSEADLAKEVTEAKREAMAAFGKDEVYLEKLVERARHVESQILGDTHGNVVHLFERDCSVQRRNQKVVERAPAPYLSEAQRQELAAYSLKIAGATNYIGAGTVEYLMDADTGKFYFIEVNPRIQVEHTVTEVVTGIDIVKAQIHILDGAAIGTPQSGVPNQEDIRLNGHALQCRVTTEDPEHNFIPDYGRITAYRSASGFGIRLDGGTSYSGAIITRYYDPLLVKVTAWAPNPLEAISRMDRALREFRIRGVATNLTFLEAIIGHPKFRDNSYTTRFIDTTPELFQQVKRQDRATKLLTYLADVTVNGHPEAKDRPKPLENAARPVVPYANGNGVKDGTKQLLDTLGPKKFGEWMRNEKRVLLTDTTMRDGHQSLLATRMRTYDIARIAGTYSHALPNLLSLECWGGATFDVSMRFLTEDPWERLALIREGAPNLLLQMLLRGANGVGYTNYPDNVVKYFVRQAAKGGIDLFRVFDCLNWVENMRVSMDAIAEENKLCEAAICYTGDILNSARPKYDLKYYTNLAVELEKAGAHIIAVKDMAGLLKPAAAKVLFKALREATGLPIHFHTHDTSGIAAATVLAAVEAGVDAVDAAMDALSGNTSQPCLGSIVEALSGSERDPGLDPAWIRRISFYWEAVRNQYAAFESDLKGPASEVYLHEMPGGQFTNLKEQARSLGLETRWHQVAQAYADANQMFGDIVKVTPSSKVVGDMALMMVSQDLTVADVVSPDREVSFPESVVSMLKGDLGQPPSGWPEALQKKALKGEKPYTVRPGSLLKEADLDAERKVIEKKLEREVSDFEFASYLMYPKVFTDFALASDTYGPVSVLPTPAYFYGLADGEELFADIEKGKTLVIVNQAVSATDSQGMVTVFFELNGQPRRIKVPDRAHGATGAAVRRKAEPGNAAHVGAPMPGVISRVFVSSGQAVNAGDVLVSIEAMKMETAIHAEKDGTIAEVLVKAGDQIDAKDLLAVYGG

[2] = target: T1, RePC (Rhizobium etli pyruvate carboxylase); assay: malate dehydrogenase-coupled pyruvate carboxylation assay; format: biochemical
Outline: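 N-terminally His-tagged R. etli enzyme, expressed in E. coli BL21(DE3). NADH oxidation followed, with oxaloacetate converted to malate by 5 units of malate dehydrogenase. Run at 30 °C in 0.1 M Tris-HCl pH 7.8 with 20 mM NaHCO3, 6 mM MgCl2, 1 mM MgATP, 0.2 mM NADH and 10 mM pyruvate. Activator varied 0–150 μM at 0–8 mM L-aspartate. kapp = initial velocity/enzymic biotin. Hill-equation nonlinear least-squares fit gives the activation constant.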

For `N[C@@H](CC(=O)O)C(=O)O` [L-aspartate], the Ki [1] was 1.26 ± 0.08 mM.

Compound `CC(=O)SCCNC(=O)CCNC(=O)[C@H](O)C(C)(C)COP(=O)(O)OP(=O)(O)OC[C@H]1O[C@@H](n2cnc3c(N)ncnc32)[C@H](O)[C@@H]1OP(=O)(O)O` [acetyl-CoA] has an EC50 [2] of 7.3 ± 0.9 µM.
